PMC3700226 (Organic & Biomolecular Chemistry, 2012)

Legend:
HT1080 cells [1] = experiment: Luminescent cell viability assay; type: cell-based, human; settings: ratio of 72 h IC50 values, WI-38 = 1.0
Outline: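 HeLa, HT1080, U2OS and WI-38 cells were grown in DMEM with 10% FCS. Cells were plated at 4000 per well and left 24 h, then serially diluted test compound (0–40 μM) was added. Viability was read by CellTiter-Glo luminescence after 72 h, 20 min after reagent addition at rt, in triplicate. IC50 values were determined separately for HT1080 and for WI-38.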

HT1080 cells [2] = experiment: β-Galactosidase senescence assay; type: cell-based, human; settings: HT1080, 8 days of incubation at respective IC50
Outline: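 HT1080 cells were treated 4 d with test compound at its IC50, or untreated, then reseeded at 4000 per chamber-slide well for another 4 d of treatment. Cells were fixed in 2% formaldehyde/0.2% glutaraldehyde for 15 min. They were stained 16 h at 37 °C with 1 mg ml−1 X-gal in pH 6.0 citrate/phosphate buffer containing ferro/ferricyanide for senescence-associated β-galactosidase.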

[3] = test system: telomeric 3′ G-overhang in HT1080 cells; experiment: Non-denaturing hybridization assay of telomeric G-overhang; type: cell-based, human; settings: HT1080, respective IC50, time course of 12 days
[4] = test system: HeLa, HT1080, U2OS and WI-38 cells; experiment: Luminescent cell viability assay, panel of four human cell lines; type: cell-based; settings: 3 days of exposure; concentrations up to 40 µM
HT1080 cells [5] = experiment: Long-term growth assay; type: cell-based, human; settings: HT1080, incubated at respective IC50 over 30 days
Outline: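 HT1080 cells were seeded at 300000 per T-25 flask with test compound at its IC50, or untreated. Every 3–4 days cells were split, counted with a haemocytometer and reseeded at 300000. Population doublings were calculated as PD = ln(n1/n2)/ln2 and run in triplicate. Dead cells were counted at each time point by trypan blue exclusion.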

[6] = test system: human telomeric G-quadruplex-forming sequence (H-Telo); experiment: FRET-melting assay, H-Telo; type: binding; settings: 1 µM compound, 200 nM oligonucleotide, 60 mM potassium cacodylate pH 7.4
Outline: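 Dual FAM/TAMRA-labelled H-Telo oligonucleotide was annealed at 400 nM (94 °C for 10 min, then cooled to rt at 0.1 °C min−1). It was mixed with test compound in 60 mM potassium cacodylate, pH 7.4, at 200 nM final oligonucleotide. Fluorescence was read with excitation at 483 nm and emission at 533 nm. Melting-temperature shift was measured in triplicate.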

## NCCOc1cc(C(=O)Nc2cc(OCCN)c3ccccc3n2)nc(C(=O)Nc2cc(OCCN)c3ccccc3n2)c1 [Compound 1, pyridostatin]
HT1080 cells [1]
  Selectivity ratio HT1080 over WI-38: 18.5

## NCCOc1cc(C(=O)Nc2cc(OCCN3CCCC3)c3ccccc3n2)nc(C(=O)Nc2cc(OCCN3CCCC3)c3ccccc3n2)c1 [Compound 9]
HT1080 cells [2]
  Senescent cells (β-galactosidase staining): presence of senescent cells

## O=C(Nc1cc(OCCN2CCCC2)c2ccccc2n1)c1cc(OCCN2CCCC2)cc(C(=O)Nc2cc(OCCN3CCCC3)c3ccccc3n2)n1 [Compound 10]
HT1080 cells [2]
  Senescent cells (β-galactosidase staining): presence of senescent cells
[3]
  Kinetics of G-overhang degradation (in words): most potent to induce an early effect

## COc1cc(C(=O)Nc2cc(OC)c3ccccc3n2)nc(C(=O)Nc2cc(OC)c3ccccc3n2)c1 [Compound 14]
[4]
  Growth inhibition against the panel of cell lines (in words): did not exhibit growth inhibitory properties

## O=C(Nc1cc(OCCN2CCCC2)c2ccccc2n1)c1cc(Cl)cc(C(=O)Nc2cc(OCCN3CCCC3)c3ccccc3n2)n1 [Compound 17]
HT1080 cells [2]
  Senescent cells (β-galactosidase staining): presence of senescent cells
[3]
  Kinetics of G-overhang degradation (in words): most potent to induce an early effect

## NCCOc1cc(NC(=O)c2cc(OCc3ccc(F)cc3)cc(C(=O)Nc3cc(OCCN)c4ccccc4n3)n2)nc2ccccc12 [Compound 20]
HT1080 cells [5]
  Exposure time after which flattening of the population doubling curve started: 19 days
[6]
  FRET ΔTm, H-Telo: 8.8 K

## O=C(Nc1cc(OCCN2CCCC2)c2ccccc2n1)c1cc(OCc2ccc(F)cc2)cc(C(=O)Nc2cc(OCCN3CCCC3)c3ccccc3n2)n1 [Compound 21]
[6]
  FRET ΔTm, H-Telo: 4.3 K
